Published values from different studies.
Protocols differ between the studies behind these lines.
Target: Fibroblast growth factor receptor 4 (FGFR4, Homo sapiens, UniProt P22455)

For C=CC(=O)Nc1cc(Nc2nccc(Nc3cc(Cl)c(F)cc3C(C)(C)O)n2)c(OC)cc1N1CC[C@@H](N(C)C)C1, the inhibition was 2% (enzyme activity; inhibitor; 1 µM).
The remaining binding of CC(=O)N1CCC(c2ccc(C(=O)NC3=NCCN3)cc2C(F)(F)F)CC1 is reported as 88% (cell-free assay; competition with immobilised ligand; 1 µM).
Cc1sc(C(=O)NC2COC2)cc1-n1cc(NC(=O)Nc2c(F)cccc2Cl)cn1 gave a remaining activity of 96.8% (enzyme activity; inhibitor; 10 µM).
With CN(C)CC#Cc1ccc(OCCCc2sc(N3CCc4cccc(C(=O)Nc5nc6ccccc6s5)c4C3)nc2C(=O)O)c(F)c1 the remaining binding was 100% (cell-free assay; competition with immobilised ligand; 1 µM).
COc1cc2ncnc(Nc3ccc(Oc4ccccc4)c(C)c3C)c2cc1OC has an inhibition of -1% (enzyme activity; inhibitor; 1 µM).
CC(C)(C)c1nc2c(s1)c1nc(N)ncc1c1ccc(NS(=O)(=O)c3c(F)cccc3F)c(F)c12 gave a remaining activity of 104% (enzyme activity; inhibitor; radiometric; 1 µM).
With CCCCN(CCCC)C(=O)CN1C[C@H](c2cc(OC)c3c(c2)OCO3)[C@@H](C(=O)O)[C@@H]1CC(C)(C)CCC the remaining binding was 100% (cell-free assay; competition with immobilised ligand; 1 µM).
CCN(CC)c1ccc(C2=NNC(=O)CC2C)cc1[N+](=O)[O-] (centres unmarked) has a remaining activity of 93% (enzyme activity; inhibitor; 10 µM).
The remaining activity of O=C(Nc1cnn(-c2csc(C(=O)NC3COC3)c2)c1)Nc1c(F)cccc1Cl is reported as 99.6% (enzyme activity; inhibitor; 5 µM).
With Cc1cnc(NC2CCOCC2)nc1-n1cnc(C(=O)NC(CN)c2cc(F)cc(Cl)c2)c1 (centres unmarked) the remaining activity was 105% (enzyme activity; inhibitor; radiometric; 1 µM).
O=C(N1CCS(=O)(=O)CC1)N1C[C@H](c2ccc(OC(F)(F)F)cc2)C[C@H](c2nc(C3CC3)no2)C1 gave a remaining binding of 100% (cell-free assay; competition with immobilised ligand; 1 µM).
CCN(CC)CCNC(=O)c1c(C)[nH]c(/C=C2\C(=O)Nc3ccc(F)cc32)c1C has an inhibition of -11% (enzyme activity; inhibitor; 0.3 µM).
The inhibition of COc1cc2nccc(Oc3ccc(NC(=O)c4c5n(n(-c6ccc(F)cc6)c4=O)CCCC5)cc3)c2cc1OC is reported as 5% (enzyme activity; inhibitor; 0.1 µM).
CC(C)(O)c1cncc(-c2nc3ccc(F)cc3n2C2CC2)c1 gave a remaining binding of 100% (cell-free assay; competition with immobilised ligand; 1 µM).
CCCOc1ccc(OC)c(F)c1C(=O)c1ccc(C(=O)N[C@@H]2CNC[C@H]2NC(=O)c2ccc3[nH]ncc3c2)cc1 gave a remaining activity of 75% (enzyme activity; inhibitor; 10 µM).
With CNC(=O)c1cc(Oc2ccc(NC(=O)Nc3ccc(Cl)c(C(F)(F)F)c3)cc2)ccn1 the inhibition was 47% (enzyme activity; inhibitor; 10 µM).
The remaining signal of O=C1NC(=O)c2cc(Nc3ccc(F)cc3)c(Nc3ccc(F)cc3)cc21 is reported as 95.5% (cell-free assay; 0.5 µM).
Cc1ccc(NC(=O)c2ccc(C)c(C(F)(F)F)c2)cc1C#Cc1nn(C2CCC(O)CC2)c2ncnc(N)c12 (centres unmarked) gave a remaining signal of 33% (cell-free assay; 10 µM).
For CC/C(=N\NC(=O)NCc1cccc(O)c1)c1ccc(O)c(C)c1O, the inhibition was 3.3% (enzyme activity; inhibitor; 0.1 µM).
The remaining binding of Cn1cc(Cl)c2c(Oc3c(F)cc(Nc4cc(Cl)nc(N)n4)cc3F)ccnc21 is reported as 86% (cell-free assay; competition with immobilised ligand; 0.1 µM).
CC(C)(O)[C@H]1CC[C@H](Nc2ccc3ncc(-c4cccc(C(F)(F)F)c4)n3n2)CC1 gave a remaining activity of 108% (enzyme activity; inhibitor; 1 µM).
COc1ccc(COc2ccc(Cc3cnc(N)nc3N)cc2OC)cc1 gave a remaining signal of 99.7% (cell-free assay; 0.5 µM).
Cn1nc(C(=O)NCc2ccc(C(=O)O)cc2)cc1-c1ccc2[nH]ccc2c1 gave a remaining binding of 100% (cell-free assay; competition with immobilised ligand; 0.1 µM).
